This is an account of results in ChEMBL document CHEMBL1649460, “Integron mobilization unit as a source of mobility of antibiotic resistance genes” (2009).

Converted amounts (≈) assume the structure as drawn.

For test [1], the system named is Escherichia coli. Description: Antimicrobial activity against Escherichia coli J53 by agar dilution method. Format: functional. An outline of the steps: (§1)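 MICs by agar dilution, with β-lactams tested alone. Colistin was the exception, read by Etest strip. Results interpreted according to CLSI guidelines.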
A general note: Agar dilution tests growth on a series of plates holding different concentrations.

Test [2] has as its system Pseudomonas aeruginosa. Description: Antimicrobial activity against Pseudomonas aeruginosa PU21 by agar dilution in presence of beta-lactamase inhibitor clavulanic acid. Format: functional. An outline of the steps:
(§2)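 Agar dilution MICs of β-lactams, each tested with clavulanic acid held at a fixed 4 µg/ml. Results interpreted according to CLSI guidelines.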

For test [3], the system named is Enterobacter cloacae. Put plainly: Antimicrobial activity against Enterobacter cloacae CHE-2 harboring blaGES-5 and blaSHV-5 gene by agar dilution method. The test is classed as functional. An outline of the steps: as §1
The test system of test [4] is Escherichia coli. Put plainly: Antimicrobial activity against Escherichia coli J53 harboring pCHE-A plasmid expressing blaGES-5 gene by agar dilution in presence of beta-lactamase inhibitor clavulanic acid.
The subject of test [5] is Pseudomonas aeruginosa. Description: Antimicrobial activity against Pseudomonas aeruginosa PU21 harboring pCHE-A plasmid expressing blaGES-5 gene by agar dilution method. Format: functional. In short, it runs like this: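 Natural plasmid pCHE-A was electrotransformed into electrocompetent P. aeruginosa PU21, and transformants were selected on agar with ticarcillin 100 µg/ml. MICs by agar dilution, with β-lactams tested alone; colistin by Etest. Interpreted per CLSI.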

Test [6] concerns Pseudomonas aeruginosa. Put plainly: Antimicrobial activity against Pseudomonas aeruginosa PU21 harboring pCHE-A plasmid expressing blaGES-5 gene by agar dilution in presence of beta-lactamase inhibitor clavulanic acid. Format: functional. An outline of the steps:
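MICs by agar dilution. Beta-lactams tested alone and with clavulanic acid held at a fixed 4 µg/ml. Results were interpreted against CLSI guidelines.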

Test [7] has as its system Escherichia coli. Description: Antimicrobial activity against Escherichia coli J53 harboring pCHE-B plasmid expressing blaSHV-5 gene by agar dilution in presence of beta-lactamase inhibitor clavulanic acid.
Test [8] concerns Pseudomonas aeruginosa. Put plainly: Antimicrobial activity against Pseudomonas aeruginosa PU21 by agar dilution method. The test is classed as functional. An outline of the steps: as §1
The subject of test [9] is Escherichia coli. Put plainly: Antimicrobial activity against Escherichia coli J53 harboring pCHE-B plasmid expressing blaSHV-5 gene by agar dilution method. Format: functional.
The subject of test [10] is Escherichia coli. Put plainly: Antimicrobial activity against Escherichia coli J53 harboring pCHE-A plasmid expressing blaGES-5 gene by agar dilution method. Format: functional.
The subject of test [11] is Escherichia coli. Put plainly: Antimicrobial activity against Escherichia coli J53 by agar dilution in presence of beta-lactamase inhibitor clavulanic acid.
Test [12] deals with Enterobacter cloacae. Put plainly: Antimicrobial activity against Enterobacter cloacae CHE-2 harboring blaGES-5 and blaSHV-5 gene by agar dilution in presence of beta-lactamase inhibitor clavulanic acid. Format: functional. An outline of the steps:
as §2

By MIC is commonly meant the smallest concentration in the dilution series that meets the test's criterion for growth inhibition. As to `CC(C)(O/N=C(\C(=O)N[C@@H]1C(=O)N2C(C(=O)[O-])=C(C[n+]3ccccc3)CS[C@H]12)c1csc(N)n1)C(=O)O` [CEFTAZIDIME], the MIC against Escherichia coli [1] is 0.06 µg/mL (≈ 0.11 µM); with Pseudomonas aeruginosa [2], 1 µg/mL; against Enterobacter cloacae [3], more than 512 µg/mL; with Escherichia coli [4] it was 16 µg/mL; in the test with Pseudomonas aeruginosa [5], 256 µg/mL (≈ 468 µM); with Pseudomonas aeruginosa [6] it was 64 µg/mL. Further, the MIC in the test with Escherichia coli [7] was found to be 4 µg/mL; against Pseudomonas aeruginosa [8] it was 1 µg/mL (≈ 1.83 µM); in the test with Escherichia coli [9], 256 µg/mL (≈ 468 µM); against Escherichia coli [10] it was 128 µg/mL (≈ 234 µM); in the test on Escherichia coli [11] it was 0.06 µg/mL; in the test on Enterobacter cloacae [12], 256 µg/mL.

As to `C[C@@H](O)[C@H]1C(=O)N2C(C(=O)O)=C(S[C@@H]3CN[C@H](C(=O)Nc4cccc(C(=O)O)c4)C3)[C@H](C)[C@H]12` [ERTAPENEM], the MIC in the test on Escherichia coli [1] was 0.03 µg/mL (≈ 0.0631 µM); against Enterobacter cloacae [3] it was more than 32 µg/mL; in the test on Pseudomonas aeruginosa [5], more than 32 µg/mL; against Pseudomonas aeruginosa [8], 8 µg/mL (≈ 16.8 µM); in the test with Escherichia coli [9], 0.06 µg/mL (≈ 0.126 µM); against Escherichia coli [10], 0.12 µg/mL (≈ 0.252 µM).

Take `C[C@@H](O)[C@H]1C(=O)N2C(C(=O)O)=C(S[C@@H]3CN[C@H](C(=O)N(C)C)C3)[C@H](C)[C@H]12` [MEROPENEM]: the MIC in the test with Escherichia coli [1] is 0.03 µg/mL (≈ 0.0782 µM); against Enterobacter cloacae [3], more than 32 µg/mL; against Pseudomonas aeruginosa [5], more than 32 µg/mL; against Pseudomonas aeruginosa [8] it was 0.5 µg/mL (≈ 1.3 µM); with Escherichia coli [9], 0.06 µg/mL (≈ 0.156 µM); against Escherichia coli [10], 0.25 µg/mL (≈ 0.652 µM).

`CO[C@@]1(NC(=O)Cc2cccs2)C(=O)N2C(C(=O)O)=C(COC(N)=O)CS[C@@H]21` [CEFOXITIN]: the minimal inhibitory concentration (MIC) was 4 µg/mL (≈ 9.36 µM) in the test on Escherichia coli [1]; more than 512 µg/mL in the test with Enterobacter cloacae [3]; more than 512 µg/mL in the test on Pseudomonas aeruginosa [8]; 4 µg/mL (≈ 9.36 µM) in the test with Escherichia coli [9]; 128 µg/mL (≈ 299 µM) with Escherichia coli [10].

As for `CC1(C)S[C@@H]2[C@H](NC(=O)[C@H](N)c3ccc(O)cc3)C(=O)N2[C@H]1C(=O)O` [AMOXICILLIN], the minimal inhibitory concentration (MIC) is 2 µg/mL (≈ 5.47 µM) with Escherichia coli [1]; more than 512 µg/mL in the test with Pseudomonas aeruginosa [2]; more than 512 µg/mL against Enterobacter cloacae [3]; 16 µg/mL with Escherichia coli [4]; 4 µg/mL with Escherichia coli [7]; more than 512 µg/mL with Pseudomonas aeruginosa [8]. Moreover, the MIC is more than 512 µg/mL against Escherichia coli [9], more than 512 µg/mL in the test on Escherichia coli [10], 2 µg/mL in the test on Escherichia coli [11] and more than 256 µg/mL in the test on Enterobacter cloacae [12].

`C[C@@H](O)[C@H]1C(=O)N2C(C(=O)O)=C(SCCNC=N)C[C@H]12` [IMIPENEM ANHYDROUS]: the MIC in the test with Enterobacter cloacae [3] is more than 32 µg/mL; in the test on Pseudomonas aeruginosa [5] it was 16 µg/mL (≈ 53.4 µM); in the test with Pseudomonas aeruginosa [8], 2 µg/mL (≈ 6.68 µM); with Escherichia coli [9] it was 0.06 µg/mL (≈ 0.2 µM); in the test with Escherichia coli [10], 1 µg/mL (≈ 3.34 µM).
